DSG3 Ab inh = blocks pemphigus antibody binding to human desmoglein-3 | P32926 | DSG3-coupled beads, scFv-anti-DSG3-GFP binding, flow cytometry; hits give low values | binding (percent of control), % at 10 µM | 0.48% of 310,000 active | AID 588358;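 active = binding more than 3 SD below its plate's average and above zero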;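 also: hits lower antibody fragment binding to DSG3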
Target sequence (P32926 whole entry, looked up, the tested form may be a part): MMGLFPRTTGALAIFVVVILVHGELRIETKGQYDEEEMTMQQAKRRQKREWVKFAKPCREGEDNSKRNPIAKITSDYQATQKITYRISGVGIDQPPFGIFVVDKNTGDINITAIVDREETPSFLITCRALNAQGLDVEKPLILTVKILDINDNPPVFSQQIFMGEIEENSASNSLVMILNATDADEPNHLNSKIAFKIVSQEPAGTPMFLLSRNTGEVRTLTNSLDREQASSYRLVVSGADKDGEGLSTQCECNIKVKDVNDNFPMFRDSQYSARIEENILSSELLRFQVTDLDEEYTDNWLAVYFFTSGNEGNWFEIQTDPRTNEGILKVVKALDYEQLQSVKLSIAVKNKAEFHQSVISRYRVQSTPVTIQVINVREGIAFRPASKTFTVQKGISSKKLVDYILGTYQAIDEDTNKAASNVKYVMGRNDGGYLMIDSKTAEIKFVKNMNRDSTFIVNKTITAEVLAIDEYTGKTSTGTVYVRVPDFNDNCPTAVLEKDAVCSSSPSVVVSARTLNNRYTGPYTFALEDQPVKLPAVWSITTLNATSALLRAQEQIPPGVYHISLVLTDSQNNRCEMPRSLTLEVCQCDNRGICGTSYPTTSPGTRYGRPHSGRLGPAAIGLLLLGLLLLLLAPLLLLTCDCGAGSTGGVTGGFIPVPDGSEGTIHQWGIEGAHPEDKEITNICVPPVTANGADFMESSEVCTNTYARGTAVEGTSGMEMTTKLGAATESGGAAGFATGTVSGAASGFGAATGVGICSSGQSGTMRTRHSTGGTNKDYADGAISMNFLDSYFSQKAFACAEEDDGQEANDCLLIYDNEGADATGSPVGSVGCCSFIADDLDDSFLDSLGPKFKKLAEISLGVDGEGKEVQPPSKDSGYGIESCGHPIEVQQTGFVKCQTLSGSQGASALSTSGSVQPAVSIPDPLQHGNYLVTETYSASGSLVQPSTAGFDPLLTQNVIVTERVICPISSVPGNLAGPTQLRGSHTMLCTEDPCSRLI
NALP1 inh = blocks the NALP1 inflammasome reconstituted in yeast; S. cerevisiae NALP1/ASC/caspase-1 growth, X-gal OD620, 72 h; inhibition, % at 10 µM; 0.61% of 280,000 active; in the data active = inhibition mostly above about 24%, no sharp cut-off; inactive = mostly below about 32%
ALR inh = inhibitors of human sulfhydryl oxidase ALR. 3.8% of 290,000 active. purified ALR, DTT oxidation, H2O2 HRP-luminol luminescence. inhibition, % (concentration not given with the values). P55789. AID 485317;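 active = mean replicate inhibition above about 79%, with every replicate also reaching it, limit read from the data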
PolyA inh = blocks polyadenylation in yeast reporter cells. S. cerevisiae SKY197-pL101 polyadenylation reporter, beta-gal luminescence; efflux-impaired pdr1/pdr3 knockout yeast; score 100 = 6 SD above DMSO. activity score, % at 12 µM. 0.02% of 300,000 active. AID 1875;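 active = lowest replicate activity score at least 50, where 100 means six control SD above control mean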;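 also: yeast exposed to compound for 9 h at 30 °C; higher score means more reporter readthrough which indicates perturbed polyadenylation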
NLRP3 yeast inh = inhibitors of NALP3 inflammasome in yeast | 0.39% of 330,000 active | AID 2825 | inhibition, % at 10 µM | Yeast reconstituted NLRP3/ASC/caspase-1, beta-gal luminescence, 24 h;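 active = inhibition of 50% or more; inactive = inhibition below 50%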;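 also: plate controls were induced DMSO wells for no effect and uninduced yeast grown without galactose for full effect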
Arr AP2 block = inhibitors of human beta-arrestin and AP2 interaction; FITC-arrestin peptide / GST-AP2 beads, flow cytometry; AP2 beta2 appendage carries R879A mutation; inhibition, % at 10 µM; 0.31% of 340,000 active;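 active = inhibition above a set limit, near 3 SD of compounds lacking own fluorescence, cut at about 54% in these data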;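 also: plate controls were DMSO wells for no effect and 5 µM unlabelled arrestin peptide for full effect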
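System: GST-AP2 R879A glutathione beads; medium: PBS, Tween 20 0.05%, BSA 0.1%; reagent: fluorescein-tagged arrestin peptide at 50 nM final; schedule: pre-incubation 12 min, peptide binding 1 h, room temperature; detection: flow cytometry, FL1 (488/535 nm); read-out: inhibition as reduced fluorescein signal on beads, percent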
Arr AP2 CP1 = human beta-arrestin and AP2 interaction inhibition, cherry pick; AID 504908; GST-AP2 beads, FITC arrestin peptide binding, flow cytometry; GST-fused beta2-adaptin appendage, R879A mutant; shares compounds with Arr AP2 block; 2% of 1,300 active; inhibition, % at 10 µM;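 active = inhibition above a set limit, roughly 3 SD of non-fluorescent compound noise, cut at about 38% in these data; inactive = inhibition at or below that limit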;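 also: loss of bead fluorescence from 50 nM FITC arrestin peptide bound to appendage; 0% = negative control wells and 100% = excess unlabelled arrestin peptide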
GST-FITC bead = counter-screen for beta-arrestin AP2 inhibitors: GST-GSH bead binding; inhibition, % at 10 µM; shares compounds with Arr AP2 block; GST-fluorescein binding to GSH beads, fluorescence; 2% of 1,300 active;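 active = inhibition above 50%, about 3 SD of the inhibition seen with non-fluorescent compounds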;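 also: fluorescein maleimide labelled GST captured on 4 micron glutathione beads; higher means more loss of bead fluorescence from quenching or blocked binding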
Numbers without * were called inactive; . = not tested or not shown. Sampled rows, rich in hits. Any-hit rate of the full collection: about 4.6%.

SMILES	DSG3 Ab inh	NALP1 inh	ALR inh	PolyA inh	NLRP3 yeast inh	Arr AP2 block	Arr AP2 CP1	GST-FITC bead
O=C1C(Br)=C(c2ccccc2)C(c2ccccc2)=C1c1ccccc1	90	.	.	.	.	24	.	.
CCn1cnc2cc(NS(=O)(=O)c3ccc(OC)c(OC)c3)ccc21	109	16	-6	24	5	61*	2	-5
COc1cc2c(cc1OC)C(=O)CCS2	101	19	-4	1	4	75*	12	-4
CC(C)Cn1c(N)c(C(=O)COC(=O)c2ccncc2)c(=O)n(C)c1=O	.	12	2	-9	8	-6	-7	-4
COc1ccc2nc(C)cc(N3CCN(S(=O)(=O)c4ccccc4F)CC3)c2c1	101	.	-22	.	25	62*	-4	-6
CCN(CC(=O)NCc1cccs1)C(=O)c1cc(S(=O)(=O)N2CCCCC2)ccc1Cl	97	.	3	-10	18	25	.	.
CCC(=O)NC1=C(Cl)C(=O)C(NC(=O)CC)=C(Cl)C1=O	99	5	.	.	-5	66*	61*	6
CCN1CCN(S(=O)(=O)c2ccc(Br)s2)CC1	97	9	7	-1	8	-7	.	.
Cc1ccc(NC(=O)c2ccc3c(c2)N(CC(=O)NC(C)C)C(=O)C(C)(C)O3)cc1	124	11	-1	-6	7	-8	.	.
Cc1ccccc1CN1CCN(C(=O)c2ccc(S(=O)(=O)NCc3ccco3)cc2)CC1	99	.	4	.	22	9	2	-1
CCOC(=O)c1sc(=S)n(Cc2ccccc2)c1N	111	8	10	-32	37	-8	.	.
CNc1ccccc1C(=O)OC(C)C(=O)Nc1ccc(Cl)cn1 (stereo unspecified)	110	20	1	-10	18	20	.	.
CC1Cc2ccccc2N1C(=O)C(C)n1cc(C(F)(F)F)cc(Cl)c1=O (stereo unspecified)	104	.	1	.	12	69*	-8	-8
COc1ccc(NS(=O)(=O)c2cccc(C(=O)NN=Cc3ccc(OC)c(O)c3)c2)cc1	97	.	.	.	3	1	.	.
Cc1ccc(OCCC(=O)Nc2ccc3c(c2)OCCCO3)cc1	97	.	-1	.	34	0	3	-2
COc1cc(/C=C(\C#N)c2nc3ccccc3[nH]2)ccc1OC(=O)c1ccco1	101	26	-8	-13	32	97*	13	-5
COc1ccc(OC)c(S(=O)(=O)NCC(c2ccc3c(c2)OCO3)N2CCOCC2)c1 (stereo unspecified)	101	.	-4	5	-5	26	.	.
CCOC(=O)c1c(-c2cccs2)csc1NC(=O)CN1CC(C)OC(C)C1 (stereo unspecified)	108	1	22	-18	14	72*	6	-3

Compound activity (PubChem)
